From ChEMBL document CHEMBL3526118, “Combination of GSH trapping and time-dependent inhibition assays as a predictive method of drugs generating highly reactive metabolites” (Drug Metab Dispos, 2011)

Columns and labels:
CYP2B6 [1] = target: T1, CYP2B6 (Homo sapiens, UniProt P20813); assay: Time dependent inhibition of CYP2B6 (unknown origin) at 30 uM by LC/MS system; assay type: ADME
T1 sequence (P20813 whole entry): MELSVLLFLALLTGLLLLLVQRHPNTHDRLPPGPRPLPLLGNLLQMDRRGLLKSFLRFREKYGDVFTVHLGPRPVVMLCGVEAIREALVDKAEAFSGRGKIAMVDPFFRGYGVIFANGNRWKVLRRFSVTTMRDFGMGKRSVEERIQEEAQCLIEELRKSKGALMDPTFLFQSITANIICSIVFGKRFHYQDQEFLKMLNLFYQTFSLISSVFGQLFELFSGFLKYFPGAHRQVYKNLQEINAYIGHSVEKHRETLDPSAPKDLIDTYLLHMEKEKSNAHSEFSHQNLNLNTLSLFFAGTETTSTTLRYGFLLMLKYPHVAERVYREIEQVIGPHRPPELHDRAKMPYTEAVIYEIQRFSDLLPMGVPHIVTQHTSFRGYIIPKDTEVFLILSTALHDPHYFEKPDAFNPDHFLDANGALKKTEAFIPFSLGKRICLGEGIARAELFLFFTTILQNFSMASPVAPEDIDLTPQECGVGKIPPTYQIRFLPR
Procedure, shortened: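 CYP2B6 in human liver microsomes (1.0 mg/mL in preincubation), 0.1 M sodium phosphate, NADPH-generating system. Preincubation 0 or 30 min, then ten-fold dilution into incubation solution containing 50 μM bupropion (final) for 10 min. Activity is expressed as percent of the matched no-inhibitor control. % inactivation = 100 × [1 − control(30 min)/control(0 min)]; threshold 10%.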

Liver microsome [2] = assay: Covalent binding in human liver microsomes measured per mg of protein using radiolabelled compound at 10 uM after 1 hr incubation by liquid scintillation counting
Liver microsome [3] = assay: Metabolic activation in human liver microsomes assessed as [3H]GSH adduct formation rate measured per mg of protein at 100 uM by [3H]GSH trapping assay
CYP2C8 [4] = target: T2, CYP2C8 (Homo sapiens, UniProt P10632); assay: Time dependent inhibition of CYP2C8 (unknown origin) at 10 uM by LC/MS system; assay type: ADME
T2 sequence (P10632 whole entry): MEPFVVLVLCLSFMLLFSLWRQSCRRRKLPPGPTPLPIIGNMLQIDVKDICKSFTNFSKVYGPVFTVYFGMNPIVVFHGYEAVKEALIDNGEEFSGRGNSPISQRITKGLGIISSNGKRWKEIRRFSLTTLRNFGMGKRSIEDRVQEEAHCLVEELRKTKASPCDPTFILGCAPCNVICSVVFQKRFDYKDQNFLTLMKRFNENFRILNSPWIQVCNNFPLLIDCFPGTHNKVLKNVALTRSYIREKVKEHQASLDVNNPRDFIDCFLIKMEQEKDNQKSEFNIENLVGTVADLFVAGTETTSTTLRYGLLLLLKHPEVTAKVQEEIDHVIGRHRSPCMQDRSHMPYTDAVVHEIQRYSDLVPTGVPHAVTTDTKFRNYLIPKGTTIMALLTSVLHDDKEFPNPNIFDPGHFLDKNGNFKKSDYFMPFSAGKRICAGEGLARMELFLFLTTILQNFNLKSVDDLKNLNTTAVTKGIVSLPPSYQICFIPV
Procedure, shortened: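 CYP2C8 in human liver microsomes (1.0 mg/mL in preincubation), 0.1 M sodium phosphate, NADPH-generating system. Preincubation 0 or 30 min, then ten-fold dilution into incubation with 10 μM paclitaxel (final) for 10 min.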

CYP2C9 [5] = target: T3, CYP2C9 (Homo sapiens, UniProt P11712); assay: Time dependent inhibition of CYP2C9 (unknown origin) at 30 uM by LC/MS system; assay type: ADME
Procedure, shortened: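 Human liver microsomes at 1.0 mg/mL were preincubated 0 or 30 min with compound and NADPH-generating system in 0.1 M sodium phosphate, then diluted ten-fold into incubation containing 200 μM tolbutamide (final) for 10 min to probe CYP2C9. Percent of matched no-inhibitor control was determined at each time. Inactivation = 100 × [1 − ratio of 30-min to 0-min values]; 10% threshold.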

CYP3A4 [6] = target: T4, CYP3A4 (Homo sapiens, UniProt P08684); assay: Time dependent inhibition of CYP3A4 (unknown origin) at 50 uM by LC/MS system; assay type: ADME
Procedure, shortened: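 CYP3A4: human liver microsomes at 0.5 mg/mL in preincubation, 0.1 M sodium phosphate, NADPH-generating system, 0 or 30 min. Ten-fold dilution into incubation with 2.5 μM midazolam (final), 10 min. Each value is relative to the matched control without inhibitor. % enzyme inactivation = 100 × [1 − %control(30 min)/%control(0 min)]; 10% threshold.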

[7] = Intrinsic clearance for reactive metabolites formation per mg of protein based on cytochrome P450 (unknown origin) inactivation rate by TDI assay; details: human
[8] = Intrinsic clearance for reactive metabolites formation assessed as summation of [3H]GSH adduct formation rate-based reactive metabolites formation and cytochrome P450 (unknown origin) inactivation rate-based reactive metabolites formation; details: human
Liver microsome [9] = details: human, microsomes, 100 µM
CYP1A2 = target: T5, CYP1A2 (Homo sapiens, UniProt P05177); assay: in vitro
T5 sequence (P05177 whole entry): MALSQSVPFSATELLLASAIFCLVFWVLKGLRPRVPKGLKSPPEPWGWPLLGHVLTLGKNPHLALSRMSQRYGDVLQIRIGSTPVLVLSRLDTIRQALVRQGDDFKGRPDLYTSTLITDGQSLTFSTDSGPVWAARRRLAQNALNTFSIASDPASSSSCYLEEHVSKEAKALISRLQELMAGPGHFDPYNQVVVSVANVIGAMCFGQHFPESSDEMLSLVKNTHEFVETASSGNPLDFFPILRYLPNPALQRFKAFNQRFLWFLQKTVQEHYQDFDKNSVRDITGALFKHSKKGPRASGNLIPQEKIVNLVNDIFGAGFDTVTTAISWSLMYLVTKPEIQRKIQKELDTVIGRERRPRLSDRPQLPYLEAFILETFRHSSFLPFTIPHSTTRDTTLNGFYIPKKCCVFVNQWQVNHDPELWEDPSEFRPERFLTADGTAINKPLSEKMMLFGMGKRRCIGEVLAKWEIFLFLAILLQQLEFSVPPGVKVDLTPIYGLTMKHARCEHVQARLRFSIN

CYP2D6 [10] = target: T6, CYP2D6 (Homo sapiens, UniProt P10635); assay: in vitro
CYP2C19 [11] = target: T7, CYP2C19 (Homo sapiens, UniProt P33261); assay: in vitro; details: human liver microsomes
CYP2C19 [12] = target: T7, CYP2C19; assay: Time dependent inhibition of CYP2C19 in human liver microsomes at 30 uM by LC/MS system; assay type: ADME
Procedure, shortened: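 Human liver microsomes at 2.0 mg/mL in preincubation, 0.1 M sodium phosphate, NADPH-generating system; 0- or 30-min preincubation with inhibitor, then tenfold dilution into incubation containing 50 μM (S)-mephenytoin for 10 min; LC separation. Percent inactivation = 100×[1 − %control(30 min)/%control(0 min)] versus inhibitor-free controls; >10% counted positive. Concentration reduced from 100 μM for strong reversible inhibitors.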

CYP2D6 [13] = target: T6, CYP2D6; assay: Time dependent inhibition of CYP2D6 (unknown origin) at 10 uM by LC/MS system; assay type: ADME
Procedure, shortened: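 CYP2D6 activity was measured with 30 μM dextromethorphan (final) after 0 or 30 min preincubation of compound with human liver microsomes (1.0 mg/mL) and NADPH-generating system in 0.1 M sodium phosphate. A ten-fold dilution was followed by a 10-min incubation. % inactivation = 100 × [1 − %control(30 min)/%control(0 min)]; threshold 10%.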

CYP2B6 [14] = target: T1, CYP2B6; assay: in vitro
CYP2C9 [15] = target: T3, CYP2C9; assay: in vitro
CYP3A4 [16] = target: T4, CYP3A4; assay: in vitro
CYP2C8 [17] = target: T2, CYP2C8; assay: in vitro

T3 sequence (P11712 whole entry): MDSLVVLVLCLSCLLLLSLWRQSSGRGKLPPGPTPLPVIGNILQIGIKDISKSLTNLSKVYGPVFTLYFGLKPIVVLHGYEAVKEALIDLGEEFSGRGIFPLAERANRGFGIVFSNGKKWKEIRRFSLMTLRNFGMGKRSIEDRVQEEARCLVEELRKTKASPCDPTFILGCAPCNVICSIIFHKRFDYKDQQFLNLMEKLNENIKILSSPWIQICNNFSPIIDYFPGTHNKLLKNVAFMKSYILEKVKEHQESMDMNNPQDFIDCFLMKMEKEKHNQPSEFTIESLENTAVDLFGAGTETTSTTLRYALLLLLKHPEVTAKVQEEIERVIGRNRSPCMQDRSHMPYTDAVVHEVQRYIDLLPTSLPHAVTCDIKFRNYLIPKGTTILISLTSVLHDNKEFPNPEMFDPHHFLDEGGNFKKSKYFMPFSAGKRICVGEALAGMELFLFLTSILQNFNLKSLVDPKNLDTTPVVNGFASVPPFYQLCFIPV
T4 sequence (P08684 whole entry): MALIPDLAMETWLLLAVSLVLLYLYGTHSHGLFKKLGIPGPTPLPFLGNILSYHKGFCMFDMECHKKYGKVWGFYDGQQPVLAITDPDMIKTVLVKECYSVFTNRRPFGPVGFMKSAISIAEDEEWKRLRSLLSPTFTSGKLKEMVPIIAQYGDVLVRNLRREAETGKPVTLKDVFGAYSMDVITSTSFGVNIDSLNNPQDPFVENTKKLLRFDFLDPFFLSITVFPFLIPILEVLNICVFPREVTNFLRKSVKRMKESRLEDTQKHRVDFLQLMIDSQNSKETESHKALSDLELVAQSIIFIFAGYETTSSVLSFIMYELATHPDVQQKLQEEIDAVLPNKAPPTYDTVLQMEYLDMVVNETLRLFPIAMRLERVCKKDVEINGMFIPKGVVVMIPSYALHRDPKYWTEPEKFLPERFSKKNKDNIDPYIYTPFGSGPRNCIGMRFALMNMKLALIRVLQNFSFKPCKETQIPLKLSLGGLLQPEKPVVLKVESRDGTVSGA
T7 sequence (P33261 whole entry): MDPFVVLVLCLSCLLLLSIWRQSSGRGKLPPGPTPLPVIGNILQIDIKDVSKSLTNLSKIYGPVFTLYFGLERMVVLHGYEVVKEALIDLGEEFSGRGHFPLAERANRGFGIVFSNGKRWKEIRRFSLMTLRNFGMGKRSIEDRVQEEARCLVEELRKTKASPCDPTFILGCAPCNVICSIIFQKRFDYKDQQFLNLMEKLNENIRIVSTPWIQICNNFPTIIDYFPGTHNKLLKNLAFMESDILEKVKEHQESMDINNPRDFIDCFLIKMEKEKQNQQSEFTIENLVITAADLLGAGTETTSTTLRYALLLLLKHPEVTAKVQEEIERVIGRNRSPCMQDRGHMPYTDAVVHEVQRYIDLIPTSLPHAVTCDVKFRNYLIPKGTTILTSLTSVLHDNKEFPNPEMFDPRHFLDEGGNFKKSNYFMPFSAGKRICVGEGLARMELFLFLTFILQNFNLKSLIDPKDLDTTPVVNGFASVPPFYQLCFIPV
T6 sequence (P10635 whole entry): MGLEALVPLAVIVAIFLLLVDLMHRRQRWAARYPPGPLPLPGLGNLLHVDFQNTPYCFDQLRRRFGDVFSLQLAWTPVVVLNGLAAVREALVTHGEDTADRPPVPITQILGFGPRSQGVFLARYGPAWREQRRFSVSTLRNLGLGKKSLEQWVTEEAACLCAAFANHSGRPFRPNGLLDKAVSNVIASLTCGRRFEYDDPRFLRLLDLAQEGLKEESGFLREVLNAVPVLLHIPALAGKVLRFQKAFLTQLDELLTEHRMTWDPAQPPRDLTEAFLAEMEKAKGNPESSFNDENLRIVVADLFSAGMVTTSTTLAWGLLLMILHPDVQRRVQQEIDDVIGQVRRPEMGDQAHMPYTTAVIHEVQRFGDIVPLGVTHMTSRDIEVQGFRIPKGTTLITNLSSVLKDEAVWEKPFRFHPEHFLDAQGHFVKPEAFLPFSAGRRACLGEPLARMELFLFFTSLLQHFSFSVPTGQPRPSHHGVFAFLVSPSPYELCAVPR

Compound	inhibition at 30 µM (CYP2B6 [1])	PB (Liver microsome [2])	Drug metabolism (Liver microsome [3])	inhibition at 10 µM (CYP2C8 [4])	inhibition at 30 µM (CYP2C9 [5])	inhibition at 50 µM (CYP3A4 [6])	clearance [7]	clearance [8]	CLH (Liver microsome [9])	inhibition at 100 µM (CYP1A2)	inhibition at 100 µM (CYP2D6 [10])	inhibition at 10 µM (CYP2C19 [11])	inhibition at 30 µM (CYP2C19 [12])	inhibition at 10 µM (CYP2D6 [13])	inhibition at 100 µM (CYP2B6 [14])	inhibition at 100 µM (CYP2C9 [15])	inhibition at 100 µM (CYP3A4 [16])	inhibition at 100 µM (CYP2C8 [17])
C#C[C@]1(O)CC[C@H]2[C@@H]3CCc4cc(O)ccc4[C@H]3CC[C@@]21C [ETHINYL ESTRADIOL]	< 10%	937.5 pmol	34 pmol/min	< 10%	27%	65%	0.087 µL/min/mg	0.427 µL/min/mg	0.34 µL/min/mg	18%	< 10%	< 10%	–	–	–	–	–	–
CNCCC(Oc1ccc(C(F)(F)F)cc1)c1ccccc1 (stereo not drawn) [FLUOXETINE]	–	15 pmol	metabolite_not_detected	–	–	–	0.008 µL/min/mg	0.008 µL/min/mg	–	12%	–	–	36%	< 10%	< 10%	< 10%	< 10%	< 10%
